Assay results as given in ChEMBL document CHEMBL1149297 (J Med Chem, 2004).
pEC50: −log10 of the molar value. Calls of active or inactive are those of the source. No cut-off for these calls is given here.

Columns and labels:
[1] = target: T1, Neuronal acetylcholine receptor; alpha3/beta4 (Homo sapiens, UniProt P30926+P32297); assay: Agonist activity at alpha-3-beta-4 nAChR in KXalpha-3-beta-4R2 cells by rubidium efflux assay; assay type: functional, cell-based
Outline: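 KXα3β4R2 cells stably expressing α3β4 nAChRs, grown in MEM/10% FBS with geneticin selection, plated on poly(D-lysine) and grown 48 h at 37 °C to >90% confluence. Loaded with 86Rb+ (2 μCi/well) 4 h at 37 °C, washed in Hepes-buffered saline pH 7.4, then exposed to compound for 2 min. Released 86Rb+ counted by liquid scintillation.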

[2] = target: T1, Neuronal acetylcholine receptor; alpha3/beta4; assay: Agonist activity at alpha-3-beta-4 nAChR in KXalpha-3-beta-4R2 cells by rubidium efflux assay relative to nicotine; assay type: functional, cell-based; set-up: concentration or dose not given beside the values
Outline: (§1)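 KXα3β4R2 cells (stably expressing α3β4 nAChR) grown in selection MEM with 10% FBS and geneticin, plated on poly(D-lysine) and grown 48 h at 37 °C to >90% confluence. Cells were loaded with 86Rb+ (2 μCi/well) for 4 h at 37 °C and washed three times in buffer A (Hepes/NaCl/KCl/MgSO4/CaCl2/glucose, pH 7.4). Compound in buffer A was applied for 2 min, and efflux was counted by liquid scintillation.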

[3] = target: T1, Neuronal acetylcholine receptor; alpha3/beta4; assay: Agonist activity at alpha3beta4 nAChR in KXalpha-3-beta-4R2 cells by rubidium efflux assay at 1 mM; assay type: functional, cell-based; outline: as §1
[4] = target: Neuronal acetylcholine receptor; alpha4/beta2 (Homo sapiens) (UniProt P17787+P43681); assay: Displacement of [3H]epibatidine from alpha-4-beta-2 nAChR immobilized on liquid chromatographic stationary phases; assay type: protein-complex assay
[5] = target: T1, Neuronal acetylcholine receptor; alpha3/beta4; assay: Displacement of [3H]epibatidine from alpha-3-beta-4 nAChR immobilized on liquid chromatographic stationary phases; assay type: protein-complex assay

T1 sequence (P30926 whole entry): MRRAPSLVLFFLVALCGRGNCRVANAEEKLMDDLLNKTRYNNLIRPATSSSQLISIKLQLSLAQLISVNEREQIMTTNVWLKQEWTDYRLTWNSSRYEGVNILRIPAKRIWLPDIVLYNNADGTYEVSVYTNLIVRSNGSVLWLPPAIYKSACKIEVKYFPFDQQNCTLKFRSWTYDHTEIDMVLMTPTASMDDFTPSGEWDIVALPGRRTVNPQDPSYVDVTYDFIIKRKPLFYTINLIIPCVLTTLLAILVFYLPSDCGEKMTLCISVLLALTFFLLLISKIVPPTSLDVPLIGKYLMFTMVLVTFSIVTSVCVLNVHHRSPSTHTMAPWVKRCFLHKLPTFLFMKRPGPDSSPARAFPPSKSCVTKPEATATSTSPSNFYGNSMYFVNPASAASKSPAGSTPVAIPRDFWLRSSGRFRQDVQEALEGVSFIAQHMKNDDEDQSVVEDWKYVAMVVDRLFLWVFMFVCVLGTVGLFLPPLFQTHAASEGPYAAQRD
T1 sequence (P32297 whole entry): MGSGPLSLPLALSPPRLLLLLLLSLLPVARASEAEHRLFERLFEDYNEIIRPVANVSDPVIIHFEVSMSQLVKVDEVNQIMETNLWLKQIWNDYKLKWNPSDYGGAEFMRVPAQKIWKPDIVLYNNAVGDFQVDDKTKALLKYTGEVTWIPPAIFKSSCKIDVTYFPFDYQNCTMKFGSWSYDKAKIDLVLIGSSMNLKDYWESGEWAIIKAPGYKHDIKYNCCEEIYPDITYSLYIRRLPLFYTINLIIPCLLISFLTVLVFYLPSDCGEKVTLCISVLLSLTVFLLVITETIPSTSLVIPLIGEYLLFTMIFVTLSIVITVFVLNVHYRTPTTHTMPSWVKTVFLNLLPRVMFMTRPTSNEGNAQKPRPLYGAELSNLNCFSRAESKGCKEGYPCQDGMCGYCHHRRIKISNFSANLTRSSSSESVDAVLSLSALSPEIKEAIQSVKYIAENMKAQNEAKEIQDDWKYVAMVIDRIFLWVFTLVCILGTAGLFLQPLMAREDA

SMILES | pEC50 [1] | Activity [2] | Activity [3] | Activity [4] | Activity [5]
COC(=O)N1CCC[C@@H]2C[C@@H](Sc3ccccc3)c3cc(Cl)nc(Cl)c3[C@@H]21 | 4.74 | 100% |  |  | 
c1cc2c(cn1)[C@@H]1NCCC[C@@H]1CC2 | < 3.00 | 10% | Active |  | 
CN1CCC[C@H]1c1cccnc1 |  | 100% |  | 0.26 mL | 0.16 mL
COC(=O)N1CC[C@@H]2C[C@@H](Sc3ccccc3)c3cc(Cl)nc(Cl)c3[C@@H]21 | < 3.00 | 10% | inactive | 0.17 mL | -0.04 mL
Clc1ccc(C2CC3CCC2N3)cn1 (configuration not stated) |  | inactive |  |  | 
Clc1cc2c(c(Cl)n1)[C@@H]1NCC[C@@H]1C[C@H]2Sc1ccccc1 | 4.58 | 35% |  |  | 
COC(=O)N1CC[C@@H]2CCc3ccnc(Cl)c3[C@@H]21 | < 3.00 | 10% |  | 0.18 mL | -0.32 mL
COC(=O)N1CC[C@@H]2C=Cc3cc(Cl)nc(Cl)c3[C@@H]21 | 4.68 | 100% |  | 0.28 mL | 0.28 mL
COC(=O)N1CC[C@@H]2CCc3ccncc3[C@@H]21 |  |  |  | 0.23 mL | 0.12 mL
COC(=O)N1CCC[C@@H]2C=Cc3cc(Cl)nc(Cl)c3[C@@H]21 | 4.86 | 75% |  |  | 
COC(=O)N1CC[C@@H]2C[C@@H](S(=O)(=O)c3ccccc3)c3cc(Cl)nc(Cl)c3[C@@H]21 | < 3.00 | 10% |  | 0.13 mL | -0.12 mL
